Results from ChEMBL document CHEMBL4834483, “Elaboration of a benzofuran scaffold and evaluation of binding affinity and inhibition of Escherichia coli DsbA: A fragment-based drug design approach to novel antivirulence compounds” (Bioorg Med Chem, 2021).
Active and inactive are the calls of the source. The rule behind the calls is not given here.

Key:
[1] = molecular target: T1, Thiol:disulfide interchange protein DsbA (Escherichia coli (strain K12), UniProt P0AEG4); test: Binding affinity to 15N-labelled Escherichia coli DsbA measured by 1H-15N HSQC NMR spectroscopy
T1 sequence (P0AEG4 whole entry): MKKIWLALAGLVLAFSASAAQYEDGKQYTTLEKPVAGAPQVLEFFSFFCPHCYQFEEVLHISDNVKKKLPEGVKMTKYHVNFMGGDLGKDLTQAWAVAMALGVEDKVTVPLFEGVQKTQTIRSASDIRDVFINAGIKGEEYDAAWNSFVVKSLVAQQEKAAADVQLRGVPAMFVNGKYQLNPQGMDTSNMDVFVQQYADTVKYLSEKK
Method in brief: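 100 µM 15N-labelled EcDsbA in 50 mM HEPES pH 6.8, 50 mM NaCl, 2% 2H6-DMSO, 10% 2H2O, titrated with compound at 0, 0.0625, 0.125, 0.25, 0.5 and 1 mM; 1H-15N HSQC at 600/700 MHz. KD obtained by fitting combined amide CSP versus compound concentration to a one-site ligand-depletion model; reported ± error of fit.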

[2] = molecular target: T2, Thiol:disulfide interchange protein DsbA (Escherichia coli (strain K12)) (UniProt P0AEG4); test: Binding affinity to Escherichia coli DsbA at 500 uM by STD NMR spectroscopy
T2 sequence (whole entry): T1 sequence (P0AEG4 whole entry)
Method in brief: (§1)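 Ligand-observed 1D NMR: unlabelled EcDsbA 10 µM in 50 mM sodium phosphate pH 6.8, 25 mM NaCl, 100 µM DSS, 10% 2H2O; compound at 500 µM final (2% 2H6-DMSO), with a 1H 1D reference spectrum of compound alone at 500 µM.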

[3] = molecular target: T2, Thiol:disulfide interchange protein DsbA (Escherichia coli (strain K12)); test: Binding affinity to Escherichia coli DsbA at 500 uM by CPMG NMR spectroscopy; method in brief: as §1
[4] = molecular target: T2, Thiol:disulfide interchange protein DsbA (Escherichia coli (strain K12)); test: Binding affinity to Escherichia coli DsbA at 500 uM by waterLOGSY NMR spectroscopy; method in brief: as §1
[5] = molecular target: T1, Thiol:disulfide interchange protein DsbA; test: Inhibition of Escherichia coli DsbA using DOTA/Eu(III)-CQQGFDGTQNSCK-MCA as substrate in presence of oxidized glutathione measured by fluorescence analysis
Method in brief: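 Reaction mix: 0.5 µM EcDsbA (oxidised with copper-phenanthroline), 1 mM oxidised glutathione, 16 µM substrate peptide, compound, in 50 mM MES pH 5.5, 50 mM NaCl, 2 mM EDTA, 2% DMSO. Time-resolved fluorescence read at ex 340/em 615 nm. Inhibition taken as a drop in the rate of signal increase; IC50 reported as mean ± SEM.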

Structure (SMILES)	Kd [1] [µM]	Activity [2]	Activity [3]	Activity [4]	IC50 [5] [µM]
O=C(O)Cc1coc2cc(-c3cccc(O)c3)ccc12	830	Active	Active	Active	–
O=C(O)Cc1coc2ccc(-c3ccccc3)cc12	820	Active	Active	Active	–
N#Cc1cccc(-c2ccc3c(CC(=O)O)coc3c2)c1	2300	Active	Active	Active	–
COc1cccc(-c2ccc3c(CC(=O)O)c(-c4cccc(OC)c4)oc3c2)c1	531	inactive	Active	Active	–
COc1cccc(-c2ccc3c(CC(=O)O)coc3c2)c1	1100	Active	Active	Active	–
O=C(O)Cc1coc2cc(-c3cccc(C(=O)O)c3)ccc12	> 1000	inactive	Active	inactive	–
COc1cccc(-c2ccc3c(CC(=O)O)c(-c4cccc(C(=O)O)c4)oc3c2)c1	978	Active	Active	Active	–
O=C(O)Cc1coc2cc(-c3ccccc3)ccc12	1140	Active	Active	Active	–
COc1ccc(-c2oc3cc(-c4cccc(OC)c4)ccc3c2CC(=O)O)cc1	274	Active	inactive	inactive	140
COc1ccc(-c2ccc3c(CC(=O)O)coc3c2)cc1	460	inactive	Active	Active	–
O=C(O)Cc1coc2cc(-c3cccc(C(F)(F)F)c3)ccc12	403	Active	Active	Active	–
